Test results reported in ChEMBL document CHEMBL1124216, “A novel class of potential central nervous system agents. 3-Phenyl-2-(1-piperazinyl)-5H-1-benzazepines” (1988).

Assays:
Assay type in all cases: functional
Mus musculus [1] = test: Antireserpine activity (RES) of mice after peroral administration of 100 mg/kg of compound; No inhibition; details: route oral
Mus musculus [2] = test: Antimaximal electroshock seizure (MES) activity in mice after peroral administration of 100 mg/kg of compound; 5/5; details: route oral
Mus musculus [3] = test: Antiexploratory activity (EXPL) of mice determined by an antimex activity meter, 100 mg/kg of dose was administered perorally; No inhibition; details: route oral
Mus musculus [4] = test: Antitremorine activity(TRM) of mice after peroral administration of 100 mg/kg of compound; No inhibition; details: route oral
Mus musculus [5] = test: Antireserpine activity (RES) of mice after peroral administration of 100 mg/kg of compound; Slight inhibition (31-50%); details: route oral
Mus musculus [6] = test: Antimaximal electroshock seizure (MES) activity in mice after peroral administration of 100 mg/kg of compound; 0/5; details: route oral
Mus musculus [7] = test: Antitremorine activity(TRM) of mice after peroral administration of 100 mg/kg of compound; Moderate inhibition (51-71%); details: route oral
Mus musculus [8] = test: Antitremorine activity(TRM) of mice after peroral administration of 100 mg/kg of compound; Slight inhibition (31-50%); details: route oral
Mus musculus [9] = test: Antiexploratory activity (EXPL) of mice determined by an antimex activity meter, 50 mg/kg of dose was administered perorally; No inhibition; details: route oral
Mus musculus [10] = test: Antireserpine activity (RES) of mice after peroral administration of 50 mg/kg of compound; No inhibition; details: route oral
Mus musculus [11] = test: Antiexploratory activity (EXPL) of mice determined by an antimex activity meter, 100 mg/kg of dose was administered perorally; Slight inhibition (31-50%); details: route oral
Mus musculus [12] = test: Antimaximal electroshock seizure activity was determined in mice when administered perorally; details: po
Mus musculus [13] = test: Antipentylene tetrazole activity was determined in mice when administered perorally; details: po
In short: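 Groups of five male Std-ddY mice received compound orally in 0.5% tragacanth, then pentylenetetrazole 175 mg/kg ip. Blockade of the tonic extensor component scored as anticonvulsant. ED50 was the dose protecting 50% of animals (Litchfield-Wilcoxon).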

Mus musculus [14] = test: Antiexploratory activity (EXPL) of mice determined by an antimex activity meter, 100 mg/kg of dose was administered perorally; Moderate inhibition (51-71%); details: route oral
Mus musculus [15] = test: Antimaximal electroshock seizure (MES) activity in mice after peroral administration of 10 mg/kg of compound; 0/5; details: route oral
Canis familiaris = test: Inhibition of apomorphine induced emesis in dogs at 1 mg/kg of dose.; details: Canis lupus familiaris
In short: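 Beagle dogs (10-15 kg), groups of three, given compound po in a gelatin capsule; 2 h later apomorphine hydrochloride 0.3 mg/kg sc. Vomiting counted for 1 h; mean inhibition as percent of control. ED50 is the dose giving 50% inhibition of emesis, by Litchfield-Wilcoxon.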

Mus musculus [16] = test: The homovanillic acid (HVA) levels in mouse brain at 50 mg/kg of dose.
In short: (§1)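 Mice dosed orally in 0.5% aqueous tragacanth; brains of five mice per compound pooled. Homovanillic acid measured in brain extracts and reported as brain level.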

Mus musculus [17] = test: 3,4 -Dihydroxy phenylacetic acid (DOPAC) levels in mouse brain at 50 mg/kg dose.
In short: (§2)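 Male Std-ddY mice, 20-25 g, dosed orally with compound in 0.5% aqueous tragacanth. DOPAC was measured fluorometrically after purification by column chromatography on Sephadex G-10 and QAE-Sephadex. Brains from five mice per compound were pooled for each determination.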

Mus musculus [18] = test: 3,4 -Dihydroxy phenylacetic acid (DOPAC) levels in mouse brain at 10 mg/kg dose.; in short: as §2
Mus musculus [19] = test: Exploratory activity of mice determined by an antimex activity meter, 50 mg/kg of dose was administered perorally
In short: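 Male Std-ddY mice (20-25 g), five per dose; compound in 0.5% aqueous tragacanth given orally. Two hours later each mouse placed in an Animex activity meter cage and locomotor activity counted for 3 min. Mean suppression expressed as percent inhibition of control; ED50 by Litchfield-Wilcoxon.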

Mus musculus [20] = test: The homovanillic acid (HVA) levels in mouse brain at 10 mg/kg of dose.; in short: as §1

SMILES | inhibition in vivo at 100 mg/kg (Mus musculus [1]) [%] | inhibition in vivo at 100 mg/kg (Mus musculus [3]) [%] | inhibition in vivo at 100 mg/kg (Mus musculus [4]) [%] | Activity (Mus musculus [6]) | also measured
NC(=O)N1CCN(C2=Nc3ccc(Br)cc3CC=C2c2ccccc2)CC1 | < 30 | < 30 | < 30 | – | Activity (Mus musculus [2]): 5
Brc1ccc2c(c1)CC=C(c1ccccc1)C(N1CCCCC1)=N2 | – | < 30 | < 30 | 0 | inhibition in vivo at 100 mg/kg (Mus musculus [5]): 31%
Clc1ccc(C2=CCc3ccc(Cl)cc3N=C2N2CCNCC2)cc1.O=C(O)/C=C/C(=O)O | – | < 30 | – | 0 | inhibition in vivo at 100 mg/kg (Mus musculus [5]): 31%; inhibition in vivo at 100 mg/kg (Mus musculus [7]): 51%
CCCc1ccc2c(c1)CC=C(c1ccccc1)C(N1CCN(CC)CC1)=N2.O=C(O)/C=C/C(=O)O | < 30 | < 30 | < 30 | 0 | –
C=CCN1CCN(C2=Nc3ccc(Br)cc3CC=C2c2ccccc2)CC1 | – | < 30 | < 30 | 0 | inhibition in vivo at 100 mg/kg (Mus musculus [5]): 31%
CCN1CCN(C2=Nc3ccc(C(C)C)cc3CC=C2c2ccccc2)CC1.O=C(O)/C=C/C(=O)O | < 30 | < 30 | – | 0 | inhibition in vivo at 100 mg/kg (Mus musculus [8]): 31%
COc1ccc(CN2CCN(C3=Nc4ccc(Br)cc4CC=C3c3ccccc3)CC2)cc1 | < 30 | < 30 | < 30 | 0 | –
OCCN1CCN(C2=Nc3ccccc3CC=C2c2ccc(O)cc2)CC1 | – | – | – | – | inhibition in vivo at 50 mg/kg (Mus musculus [9]): < 30%; inhibition in vivo at 50 mg/kg (Mus musculus [10]): < 30%
Brc1ccc2c(c1)CC=C(c1ccccc1)C(N1CCNCC1)=N2.O=C(O)/C=C/C(=O)O | – | < 30 | – | 0 | inhibition in vivo at 100 mg/kg (Mus musculus [5]): 31%
Fc1ccc(C2=CCc3ccccc3N=C2N2CCN(Cc3ccccc3)CC2)cc1 | – | – | – | – | inhibition in vivo at 50 mg/kg (Mus musculus [9]): < 30%
Clc1ccc2c(c1)N=C(N1CCNCC1)C(c1ccccc1)=CC2.O=C(O)/C=C/C(=O)O | – | – | < 30 | 0 | inhibition in vivo at 100 mg/kg (Mus musculus [5]): 31%; inhibition in vivo at 100 mg/kg (Mus musculus [11]): 31%
OCCN1CCN(C2=Nc3ccc(Br)cc3CC=C2c2ccccc2)CC1 | < 30 | < 30 | < 30 | – | ED50 (Mus musculus [12]): 14.6 mg/kg; Activity (Mus musculus [2]): 5; ED50 (Mus musculus [13]): 13.2 mg/kg
OC1(c2ccc(Cl)cc2)CCN(C2=Nc3ccccc3CC=C2c2ccccc2)CC1 | < 30 | – | < 30 | 0 | inhibition in vivo at 100 mg/kg (Mus musculus [11]): 31%
Clc1ccc2c(c1)CC=C(c1ccccc1)C(N1CCN(Cc3ccccc3)CC1)=N2 | – | < 30 | < 30 | 0 | inhibition in vivo at 100 mg/kg (Mus musculus [5]): 31%
CC(C)c1ccc2c(c1)CC=C(c1ccccc1)C(N1CCN(C)CC1)=N2.O=C(O)/C=C/C(=O)O | < 30 | < 30 | – | 0 | inhibition in vivo at 100 mg/kg (Mus musculus [7]): 51%
CN1CCN(C2=Nc3ccccc3CC=C2c2ccc(C(F)(F)F)cc2)CC1 | – | – | – | – | inhibition in vivo at 50 mg/kg (Mus musculus [9]): < 30%; inhibition in vivo at 50 mg/kg (Mus musculus [10]): < 30%
CN1CCN(C2=Nc3ccc(F)cc3CC=C2c2ccccc2)CC1.Cl.Cl | < 30 | – | < 30 | 0 | ED50 (Mus musculus [12]): > 500 mg/kg; inhibition in vivo at 100 mg/kg (Mus musculus [11]): 31%; ED50 (Mus musculus [13]): > 200 mg/kg
CN1CCN(C2=Nc3ccccc3CC=C2c2ccccc2)CC1.Cl.Cl | – | – | < 30 | 0 | inhibition in vivo at 100 mg/kg (Mus musculus [5]): 31%; ED50 (Mus musculus [12]): > 100 mg/kg; inhibition in vivo at 100 mg/kg (Mus musculus [14]): 51%

SMILES | inhibition in vivo at 100 mg/kg (Mus musculus [1]) [%] | inhibition in vivo at 100 mg/kg (Mus musculus [3]) [%] | inhibition in vivo at 100 mg/kg (Mus musculus [4]) [%] | Activity (Mus musculus [6]) | also measured
CCc1ccc2c(c1)CC=C(c1ccccc1)C(N1CCN(C)CC1)=N2.Cl.Cl | < 30 | – | – | – | Activity (Mus musculus [2]): 5; inhibition in vivo at 100 mg/kg (Mus musculus [7]): 51%; Activity (Mus musculus [15]): 0
CCCc1ccc2c(c1)CC=C(c1ccccc1)C(N1CCN(CCO)CC1)=N2.Cl.Cl | < 30 | < 30 | – | 0 | inhibition in vivo at 100 mg/kg (Mus musculus [7]): 51%
CN1CCN(C2=Nc3ccccc3CC=C2c2ccc(Cl)cc2)CC1.Cl.Cl | < 30 | – | – | 0 | inhibition in vivo at 100 mg/kg (Mus musculus [8]): 31%; inhibition in vivo at 100 mg/kg (Mus musculus [11]): 31%
CCN1CCN(C2=Nc3ccccc3CC=C2c2ccc(Cl)cc2)CC1.Cl.Cl | < 30 | – | < 30 | 0 | inhibition in vivo at 100 mg/kg (Mus musculus [14]): 51%
CN1CCN(C2=Nc3ccccc3CC=C2c2ccc(Br)cc2)CC1.Cl.Cl | – | – | – | – | inhibition in vivo at 1 mg/kg (Canis familiaris): 72.5%; inhibition in vivo at 50 mg/kg (Mus musculus [9]): < 30%; Control (Mus musculus [16]): 294%; Control (Mus musculus [17]): 233%; Control (Mus musculus [18]): 161%; inhibition in vivo at 50 mg/kg (Mus musculus [19]; Mus musculus, po): 13.2%; Inhibition (Mus musculus [19]; route oral, 50 mg/kg): 13.2%; Control (Mus musculus [20]): 162%
CN1CCN(C2=Nc3cc(Cl)ccc3CC=C2c2ccc(Cl)cc2)CC1.Cl.Cl | < 30 | – | < 30 | 0 | inhibition in vivo at 100 mg/kg (Mus musculus [14]): 51%
Cc1ccc(C2=CCc3ccccc3N=C2N2CCN(C)CC2)cc1.Cl.Cl | – | < 30 | – | 0 | inhibition in vivo at 100 mg/kg (Mus musculus [8]): 31%; inhibition in vivo at 100 mg/kg (Mus musculus [5]): 31%
CCc1ccc2c(c1)CC=C(c1ccccc1)C(N1CCN(CC)CC1)=N2.Cl.Cl | < 30 | – | – | – | Activity (Mus musculus [2]): 5; inhibition in vivo at 100 mg/kg (Mus musculus [7]): 51%; inhibition in vivo at 100 mg/kg (Mus musculus [11]): 31%; Activity (Mus musculus [15]): 0
Cl.Cl.OCCN1CCN(C2=Nc3cc(Cl)ccc3CC=C2c2ccccc2)CC1 | < 30 | < 30 | – | 0 | inhibition in vivo at 100 mg/kg (Mus musculus [7]): 51%
OCCN1CCN(C2=Nc3ccccc3CC=C2c2ccc(C(F)(F)F)cc2)CC1 | – | – | – | – | inhibition in vivo at 50 mg/kg (Mus musculus [9]): < 30%; inhibition in vivo at 50 mg/kg (Mus musculus [10]): < 30%
Cl.Cl.OCCN1CCN(C2=Nc3ccccc3CC=C2c2ccccc2Cl)CC1 | < 30 | – | – | 0 | inhibition in vivo at 100 mg/kg (Mus musculus [8]): 31%; inhibition in vivo at 100 mg/kg (Mus musculus [14]): 51%
C1=C(c2ccccc2)C(N2CCCCC2)=Nc2ccccc2C1.Cl.Cl | < 30 | – | < 30 | 0 | inhibition in vivo at 100 mg/kg (Mus musculus [11]): 31%
CCN1CCN(C2=Nc3ccccc3CC=C2c2ccccc2Cl)CC1.Cl.Cl | < 30 | < 30 | – | 0 | inhibition in vivo at 100 mg/kg (Mus musculus [8]): 31%
CCN1CCN(C2=Nc3ccc(F)cc3CC=C2c2ccccc2)CC1.Cl.Cl | < 30 | – | < 30 | 0 | ED50 (Mus musculus [12]): > 500 mg/kg; inhibition in vivo at 100 mg/kg (Mus musculus [14]): 51%; ED50 (Mus musculus [13]): > 100 mg/kg
CCN1CCN(C2=Nc3ccccc3CC=C2c2ccc(C(F)(F)F)cc2)CC1 | – | – | – | – | inhibition in vivo at 50 mg/kg (Mus musculus [9]): < 30%; inhibition in vivo at 50 mg/kg (Mus musculus [10]): < 30%
CN1CCN(C2=Nc3cc(Cl)ccc3CC=C2c2ccccc2)CC1.Cl.Cl | < 30 | < 30 | – | 0 | inhibition in vivo at 100 mg/kg (Mus musculus [7]): 51%
NC(=O)N1c2ccccc2C=Cc2ccccc21 [CARBAMAZEPINE] | – | – | – | – | ED50 (Mus musculus [12]): 13.3 mg/kg; ED50 (Mus musculus [13]): 10.3 mg/kg
O=C1NC(=O)C(c2ccccc2)(c2ccccc2)N1 [PHENYTOIN] | – | – | – | – | ED50 (Mus musculus [12]): 7.9 mg/kg; ED50 (Mus musculus [13]): 3.7 mg/kg
